Results collected from several papers.
Compare with care: the assays were run in different laboratories.
Target: Tyrosine-protein kinase ABL2 (ABL2, Homo sapiens, UniProt P42684)

O=c1[nH]c2ccccc2n1C1CCN(Cc2ccc(-c3[nH]c4cc5ncnc5cc4nc3-c3ccccc3)cc2)CC1
remaining signal (cell-free assay; 0.5 µM): 96.8%

Cn1cncc1[C@](O)(COc1ccc(C#N)cc1-c1ccc(OC(F)(F)F)cc1)c1ccc(C#N)cc1
remaining binding (cell-free assay, competition with immobilised ligand; 1 µM): 83%

Nc1ncc(-c2nc(N3CCOCC3)nc(N3CCOCC3)n2)c(C(F)F)n1
remaining binding (binding, competition with immobilised ligand; 10 µM): 99%

Cn1cc(-c2cc(F)cc(N3CCn4c(cc5c4CCCC5)C3=O)c2CO)cc(Nc2ccc(N3CCN(C4COC4)CC3)cn2)c1=O
inhibition (enzyme activity, inhibitor; 0.1 µM): 11%

COc1cc(Nc2ncc(F)c(Nc3ccc4c(n3)NC(=O)C(C)(C)O4)n2)cc(OC)c1OC
inhibition (binding, competition with immobilised ligand; 10 µM): 77%

C#Cc1n[nH]c2c(-c3cn([C@@H](C)c4ccccc4)c(=O)[nH]c3=O)cc(F)cc12
inhibition (enzyme activity, inhibitor; 0.1 µM): 2.4%

Cn1cc(-c2cccc(N3CCc4c(sc5c4CC(C)(C)C5)C3=O)c2CO)cc(Nc2ccncn2)c1=O
inhibition (enzyme activity, inhibitor; 1 µM): 4%

CC(C)(C)c1cc(C=C(C#N)C#N)cc(Br)c1O
remaining activity (enzyme activity, inhibitor; 0.5 µM): 57.1%

COc1ncccc1-c1cnn2ccc(N3CCN(C(=O)OC(C)C)CC3)nc12
remaining binding (binding, competition with immobilised ligand; 1 µM): 100%

C#Cc1n[nH]c2c(-c3cn([C@@H](C)c4ccccn4)c(=O)[nH]c3=O)cc(F)cc12
inhibition (enzyme activity, inhibitor; 0.1 µM): 5.9%

Cc1nn(C)cc1-c1nc2c(N3CCN(Cc4ccc(Cl)cc4)CC3)c(Cl)cnc2[nH]1
remaining binding (binding, competition with immobilised ligand; 1 µM): 100%
